# Tests used:
# Details in all cases: stereoisomer not certain
# UniProt Q8VGX8 = molecular target: T1, UniProt Q8VGX8
# T1 sequence (whole entry): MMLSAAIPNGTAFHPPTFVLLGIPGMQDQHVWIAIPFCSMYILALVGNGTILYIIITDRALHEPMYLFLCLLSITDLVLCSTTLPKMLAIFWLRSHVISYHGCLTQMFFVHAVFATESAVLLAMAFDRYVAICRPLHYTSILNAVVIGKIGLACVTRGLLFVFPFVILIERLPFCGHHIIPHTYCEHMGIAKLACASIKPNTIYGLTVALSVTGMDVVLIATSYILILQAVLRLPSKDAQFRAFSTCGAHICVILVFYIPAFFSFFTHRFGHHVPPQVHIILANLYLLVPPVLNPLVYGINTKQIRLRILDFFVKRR
# Procedure, shortened: (§1)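 Assay methods differ from source to source, frequently being transient luciferase assays in mammalian cell lines. For each receptor–molecule pair, the label responsive (active) applies when the original authors judged the measured signal statistically different from baseline, and non-responsive (inactive) applies otherwise.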
# UniProt Q8VGY6 = molecular target: T2, UniProt Q8VGY6
# T2 sequence (whole entry): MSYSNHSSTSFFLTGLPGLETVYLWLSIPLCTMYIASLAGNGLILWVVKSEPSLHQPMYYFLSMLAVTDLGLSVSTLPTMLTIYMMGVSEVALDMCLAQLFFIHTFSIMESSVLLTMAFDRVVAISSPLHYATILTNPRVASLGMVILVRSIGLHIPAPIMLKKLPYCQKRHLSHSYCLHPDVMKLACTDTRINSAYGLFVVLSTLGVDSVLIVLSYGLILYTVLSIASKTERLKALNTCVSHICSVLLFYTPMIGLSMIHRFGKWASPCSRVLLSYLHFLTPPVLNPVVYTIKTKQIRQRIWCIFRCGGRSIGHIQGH
# Procedure, shortened: as §1
# UniProt Q8VGZ2 = molecular target: T3, UniProt Q8VGZ2
# T3 sequence (whole entry): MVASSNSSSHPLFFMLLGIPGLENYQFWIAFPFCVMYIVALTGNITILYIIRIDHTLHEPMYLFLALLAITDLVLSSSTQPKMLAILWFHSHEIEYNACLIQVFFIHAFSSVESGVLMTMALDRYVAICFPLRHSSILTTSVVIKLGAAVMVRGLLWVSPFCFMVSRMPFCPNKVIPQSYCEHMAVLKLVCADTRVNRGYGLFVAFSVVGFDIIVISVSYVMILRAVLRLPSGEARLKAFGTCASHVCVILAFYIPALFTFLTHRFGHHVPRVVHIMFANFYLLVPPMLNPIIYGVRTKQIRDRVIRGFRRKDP
# Procedure, shortened: as §1
# UniProt Q8VGZ7 = molecular target: T4, UniProt Q8VGZ7
# T4 sequence (whole entry): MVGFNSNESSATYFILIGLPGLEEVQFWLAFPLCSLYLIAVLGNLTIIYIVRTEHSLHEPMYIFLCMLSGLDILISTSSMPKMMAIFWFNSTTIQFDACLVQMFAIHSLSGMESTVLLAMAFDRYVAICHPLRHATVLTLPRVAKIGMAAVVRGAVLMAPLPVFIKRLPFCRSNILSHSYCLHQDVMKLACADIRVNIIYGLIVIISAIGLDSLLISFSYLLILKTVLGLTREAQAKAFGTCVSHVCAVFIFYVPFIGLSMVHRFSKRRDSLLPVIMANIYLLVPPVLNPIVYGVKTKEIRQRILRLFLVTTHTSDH
# Procedure, shortened: as §1
# UniProt Q8VH10 = molecular target: T5, UniProt Q8VH10
# T5 sequence (whole entry): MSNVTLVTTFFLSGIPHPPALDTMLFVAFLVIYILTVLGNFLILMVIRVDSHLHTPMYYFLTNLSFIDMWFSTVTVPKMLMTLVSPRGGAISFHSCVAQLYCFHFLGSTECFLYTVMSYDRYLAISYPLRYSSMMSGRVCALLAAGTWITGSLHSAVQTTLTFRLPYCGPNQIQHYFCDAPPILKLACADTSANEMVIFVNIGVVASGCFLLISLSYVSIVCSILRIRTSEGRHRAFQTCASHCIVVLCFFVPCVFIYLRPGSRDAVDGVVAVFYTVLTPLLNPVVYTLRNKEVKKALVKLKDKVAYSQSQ
# Procedure, shortened: as §1
# UniProt Q8VH16 = molecular target: T6, UniProt Q8VH16
# T6 sequence (whole entry): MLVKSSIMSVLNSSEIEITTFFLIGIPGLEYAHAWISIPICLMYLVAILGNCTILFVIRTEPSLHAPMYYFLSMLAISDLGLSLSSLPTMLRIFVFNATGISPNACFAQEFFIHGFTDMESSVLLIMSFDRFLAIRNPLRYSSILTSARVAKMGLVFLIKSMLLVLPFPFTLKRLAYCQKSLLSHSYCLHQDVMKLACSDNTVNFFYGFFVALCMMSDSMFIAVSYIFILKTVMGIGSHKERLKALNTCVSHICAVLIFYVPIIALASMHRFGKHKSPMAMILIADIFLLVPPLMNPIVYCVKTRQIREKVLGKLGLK
# Procedure, shortened: as §1
# UniProt Q8VH20 = molecular target: T7, UniProt Q8VH20
# T7 sequence (whole entry): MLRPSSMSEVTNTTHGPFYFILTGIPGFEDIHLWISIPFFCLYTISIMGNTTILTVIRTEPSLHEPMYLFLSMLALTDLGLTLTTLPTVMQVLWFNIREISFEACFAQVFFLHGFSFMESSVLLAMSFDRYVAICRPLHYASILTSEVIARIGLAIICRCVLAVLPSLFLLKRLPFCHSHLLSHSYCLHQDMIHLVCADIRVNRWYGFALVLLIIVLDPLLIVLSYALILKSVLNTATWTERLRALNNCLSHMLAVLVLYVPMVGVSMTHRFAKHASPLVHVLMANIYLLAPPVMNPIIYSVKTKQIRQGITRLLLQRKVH
# Procedure, shortened: as §1
# UniProt Q8VH21 = molecular target: T8, UniProt Q8VH21
# T8 sequence (whole entry): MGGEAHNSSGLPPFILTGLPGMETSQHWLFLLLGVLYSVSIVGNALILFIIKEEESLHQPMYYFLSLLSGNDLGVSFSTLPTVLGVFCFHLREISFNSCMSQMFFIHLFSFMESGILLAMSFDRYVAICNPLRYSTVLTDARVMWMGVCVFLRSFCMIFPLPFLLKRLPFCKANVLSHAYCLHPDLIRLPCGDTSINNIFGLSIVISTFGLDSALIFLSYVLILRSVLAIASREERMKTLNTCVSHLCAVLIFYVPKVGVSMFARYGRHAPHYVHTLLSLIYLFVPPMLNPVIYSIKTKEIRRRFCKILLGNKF
# Procedure, shortened: as §1
# UniProt Q8VH18 = molecular target: T9, UniProt Q8VH18
# T9 sequence (whole entry): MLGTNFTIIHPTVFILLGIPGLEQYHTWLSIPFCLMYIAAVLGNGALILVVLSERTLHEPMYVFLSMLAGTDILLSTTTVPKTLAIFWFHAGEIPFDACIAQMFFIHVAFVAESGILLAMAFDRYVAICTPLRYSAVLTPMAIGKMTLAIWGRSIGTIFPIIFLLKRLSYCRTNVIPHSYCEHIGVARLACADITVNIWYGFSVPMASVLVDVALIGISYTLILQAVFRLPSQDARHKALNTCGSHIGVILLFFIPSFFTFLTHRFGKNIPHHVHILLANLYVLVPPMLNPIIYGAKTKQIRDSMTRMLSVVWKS
# Procedure, shortened: as §1
SMILES,odorant receptor agonist call (UniProt Q8VGX8),odorant receptor agonist call (UniProt Q8VGY6),odorant receptor agonist call (UniProt Q8VGZ2),odorant receptor agonist call (UniProt Q8VGZ7),odorant receptor agonist call (UniProt Q8VH10),odorant receptor agonist call (UniProt Q8VH16),odorant receptor agonist call (UniProt Q8VH20),odorant receptor agonist call (UniProt Q8VH21),odorant receptor agonist call (UniProt Q8VH18)
CC(=O)OCc1ccccc1,inactive,inactive,inactive,inactive,active,inactive,inactive,inactive,–
CC(=O)OCC=C(C)C,inactive,inactive,inactive,inactive,inactive,inactive,inactive,inactive,–
CCC(=O)C(=O)CC,inactive,inactive,inactive,inactive,inactive,inactive,inactive,inactive,–
CCCCC(=O)CC,inactive,inactive,inactive,inactive,inactive,inactive,inactive,inactive,–
O=C(c1ccccc1)c1ccccc1,inactive,inactive,inactive,inactive,inactive,inactive,inactive,inactive,–
CCCCCCCCCC(=O)[O-].[H+],active,inactive,active,inactive,inactive,inactive,active,inactive,inactive
CCCCCCCCCO,inactive,inactive,inactive,inactive,inactive,inactive,inactive,inactive,active
C=CCOC(=O)CCCCCC,inactive,inactive,inactive,inactive,inactive,inactive,inactive,inactive,–
CCCCCCCCS,inactive,inactive,inactive,inactive,inactive,inactive,inactive,inactive,–
CCCCCCCCO,inactive,inactive,inactive,inactive,inactive,inactive,inactive,inactive,active
CCC(=O)O,inactive,inactive,inactive,inactive,inactive,inactive,inactive,inactive,–
CCOC(=O)C(C)C,inactive,inactive,inactive,inactive,inactive,inactive,inactive,inactive,–
C=C(C)C1CCC(C)C(=O)C1 (stereo unspecified),inactive,inactive,inactive,inactive,inactive,inactive,inactive,inactive,–
CCCCCCO,inactive,inactive,inactive,inactive,inactive,inactive,inactive,inactive,inactive
CCCCCCCCCCO,inactive,inactive,inactive,inactive,inactive,inactive,inactive,inactive,–
O=C1CCOc2ccccc21,inactive,inactive,inactive,inactive,inactive,inactive,inactive,inactive,–
CCCCCCCC(C)=O,inactive,inactive,inactive,inactive,inactive,inactive,inactive,inactive,–
CCCCCCCCC(=O)O,active,inactive,active,active,inactive,inactive,active,inactive,active
CCCCCCOC(C)=O,inactive,inactive,inactive,inactive,inactive,inactive,inactive,inactive,–
CCCCCCCCCS,inactive,inactive,inactive,inactive,inactive,inactive,inactive,inactive,–
CC(C)=CCCC(C)CCO (stereo unspecified),inactive,inactive,inactive,inactive,inactive,inactive,inactive,inactive,–
CCCCCC=O,inactive,inactive,inactive,inactive,inactive,inactive,inactive,inactive,–
CCCCCOC(=O)CCCCC,inactive,inactive,inactive,inactive,inactive,inactive,inactive,inactive,–
CCCC(=O)C(C)=O,inactive,inactive,inactive,inactive,inactive,inactive,inactive,inactive,–
CCCCCCCO,inactive,inactive,inactive,inactive,inactive,inactive,inactive,inactive,inactive
CCCCC(C)=O,inactive,inactive,inactive,inactive,inactive,inactive,inactive,inactive,–
CCCCCC1=C(C)CCC1=O,inactive,inactive,inactive,inactive,inactive,inactive,inactive,inactive,–
CCCCCCC(C)=O,inactive,inactive,inactive,inactive,inactive,inactive,inactive,inactive,–
O=C1Cc2ccccc2O1,inactive,inactive,inactive,inactive,inactive,inactive,inactive,inactive,–
CC12CCC(CC1=O)C2(C)C (stereo unspecified),inactive,inactive,inactive,inactive,inactive,inactive,inactive,inactive,–
